# TRPC4 agonist: TRPC4 (mouse) channel activation | HEK293 TRPC4beta/mu-opioid, Fluo4 calcium fluorescence; active compounds read high | B-score at 10 µM | Q9QUQ5 | hit rate 0.49% among 310,000;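 active means B-score above 5 SD of library B-scores, and initial fluorescence ratio not above library mean plus 5 SD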;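 further: positive B-score marks a calcium rise read as TRPC4 activation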
# Target sequence (Q9QUQ5 whole entry, looked up): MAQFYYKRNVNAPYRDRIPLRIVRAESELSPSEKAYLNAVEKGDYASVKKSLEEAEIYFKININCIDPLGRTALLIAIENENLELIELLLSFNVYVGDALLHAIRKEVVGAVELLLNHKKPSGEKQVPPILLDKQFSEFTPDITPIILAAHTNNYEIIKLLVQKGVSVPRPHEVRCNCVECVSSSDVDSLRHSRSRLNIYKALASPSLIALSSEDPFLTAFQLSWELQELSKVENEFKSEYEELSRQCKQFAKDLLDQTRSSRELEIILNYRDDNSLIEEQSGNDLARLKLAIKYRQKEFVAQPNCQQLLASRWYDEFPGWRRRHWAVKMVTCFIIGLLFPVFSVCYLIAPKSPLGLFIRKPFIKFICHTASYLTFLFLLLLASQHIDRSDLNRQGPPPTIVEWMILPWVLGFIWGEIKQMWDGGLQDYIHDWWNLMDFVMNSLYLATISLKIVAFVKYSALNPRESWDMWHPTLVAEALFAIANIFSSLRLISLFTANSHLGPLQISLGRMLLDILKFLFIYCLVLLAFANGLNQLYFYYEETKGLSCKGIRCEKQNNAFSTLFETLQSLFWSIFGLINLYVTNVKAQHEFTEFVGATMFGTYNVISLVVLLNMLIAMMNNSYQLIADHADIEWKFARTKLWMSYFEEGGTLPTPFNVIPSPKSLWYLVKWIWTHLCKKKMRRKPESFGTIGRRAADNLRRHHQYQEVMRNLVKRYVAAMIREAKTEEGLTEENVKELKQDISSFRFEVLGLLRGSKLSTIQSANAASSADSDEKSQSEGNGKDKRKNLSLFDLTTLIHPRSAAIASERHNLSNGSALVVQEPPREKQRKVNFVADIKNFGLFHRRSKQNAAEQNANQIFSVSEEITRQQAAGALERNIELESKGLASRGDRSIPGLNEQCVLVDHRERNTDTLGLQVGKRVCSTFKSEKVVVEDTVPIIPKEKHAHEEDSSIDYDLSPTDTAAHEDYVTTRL
#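 Assay system: HEK293 stable line with TRPC4beta plus mu-opioid receptor; schedule: 45 min room-temperature Fluo4 loading, 110 s read; technique: kinetic Fluo4 calcium fluorescence; evaluation: integrated baseline-normalised fluorescence ratio, converted to per-well B score; controls: buffer (low) and maximal DAMGO (high)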
# TRPC4 PAM: allosterically enhances the mouse TRPC4 cation channel | HEK293 TRPC4beta/mu-opioid, DAMGO EC20, Fluo-4 Ca2+ flux; active compounds read high | hit rate 0.42% among 310,000 | B-score at 10 µM;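 active means B-score of calcium response area above 5 SD of library B-scores, with initial fluorescence ratio within 5 SD of library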;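 further: B-score of integrated fluorescence ratio over time as area under calcium response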
# TRPC6 inh: mouse TRPC6 channel inhibition; hit rate 1.1% among 310,000; HEK293-TRPC6, membrane potential dye, ACh-evoked depolarization; active compounds read low; AID 2553; B-score at 10 µM;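 active means B-score under library mean minus 3 SD, initial fluorescence not abnormally high, positive integrated signal ratio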;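 further: B-score derived from integrated fluorescence ratio over the kinetic read; more negative B-score means stronger inhibition of depolarization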
# TRPC6 activator: activates the mouse TRPC6 cation channel; HEK293-TRPC6 membrane potential dye fluorescence; active compounds read high; Q61143; B-score at 10 µM; hit rate 0.13% among 310,000;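 active means B-score of the integrated fluorescence ratio above library mean plus 3 SD, and starting fluorescence ratio within library mean plus 5 SD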;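 further: higher score means more depolarization so channel activation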
# TRPC4 block: TRPC4 (mouse) channel inhibition; Q9QUQ5; HEK293 TRPC4beta/mu-opioid, DAMGO-evoked Fluo4 calcium flux; active compounds read low; B-score at 10 µM; hit rate 0.39% among 300,000; AID 2247;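 active means B-score over 3 SD under the library average, no early fluorescence shift, positive overall ratio signal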
#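 Material: HEK293 cells with stable TRPC4beta plus mu-opioid receptor expression / Probe or stimulus: DAMGO in two steps, submaximal then maximal / Compound: single concentration per test compound / Technique: kinetic Fluo4 fluorescence imaging of calcium influx / Read-out: per-well B score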
# TRPC4 spec 2: second check of whether TRPC6 inhibitors also affect mouse TRPC4; shares compounds with TRPC6 inh; HEK293 TRPC4/MOR, membrane potential dye fluorescence; channel activated by saturating DAMGO dose; inhibition, % at 10 µM; hit rate 42% among 920; AID 2776;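 active means compounds whose fluorescence signal differed from control wells by over 3 SD, either direction, in both duplicate plates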
# TRPC4 spec: selectivity of TRPC6 inhibitors: effect on mouse TRPC4 | HEK293 TRPC4/mu-opioid, membrane potential fluorescence | shares compounds with TRPC6 inh | AID 2777 | activity change, negative = inhibition, % at 10 µM | hit rate 61% among 920;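 active means rise or fall in signal beyond 3 SD of buffer-only wells in both replicate plates, either sign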;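 further: integrated kinetic ratio of fluorescence range over baseline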
# HEK293 MPD ctr 2-1: second counter-screen for TRPC6 inhibitors: parental HEK293 cells. hit rate 31% among 920. parental HEK293 membrane potential dye fluorescence; maximal acetylcholine challenge after compound addition. shares compounds with TRPC6 inh. signal change vs control, % at 10 µM;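 active means membrane potential signal moving either way by over 3 SD of the maximum-effect control, in both duplicate plates, meaning non-specific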
# HEK293 MPD ctr-1: counter-screen for TRPC6 inhibitors: effect in parental HEK293 cells | shares compounds with TRPC6 inh | parental HEK293 membrane potential dye fluorescence | membrane potential signal change, % at 10 µM | hit rate 60% among 920;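 active means membrane potential signal shifting up or down by more than 3 SD of buffer-only wells, on both duplicate plates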
# HEK293 MPD ctr-2: checks TRPC6 modulator effects in parental HEK293 cells | hit rate 51% among 2,400 | AID 488924 | membrane potential dye fluorescence | shares compounds with TRPC6 inh | membrane potential signal change, % at 10 µM;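 active means membrane potential signal moves up or down beyond 5 SD from buffer-only wells, on both duplicate plates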
# HEK293 MPD ctr 2-2: second counter-screen for TRPC6 modulators: effect in parental HEK293 cells | shares compounds with TRPC6 inh | membrane potential dye fluorescence; after compound, maximal acetylcholine stimulation | inhibition, % at 10 µM | hit rate 14% among 2,400 | AID 488926;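 active means membrane potential signal drops by more than 5 SD from the mean control signal, in both duplicate plates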;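 further: plate controls were acetylcholine ECmax control wells for no effect and buffer only wells for full effect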
# TRPC4 ctr mod: selectivity of TRPC6 modulators against mouse TRPC4. shares compounds with TRPC6 inh. HEK293 TRPC4/mu-opioid, membrane potential fluorescence. percent change from control (negative = decrease, positive = increase), % at 10 µM. hit rate 69% among 2,400. AID 488927;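 active means membrane potential signal moved up or down beyond 5 SD of buffer control wells, in both duplicate plates, actives on both sides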;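 further: plate controls were assay buffer wells for no effect and DAMGO maximal-effect wells for full effect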
# TRPC4 ctr inh 2: second selectivity test of TRPC6 modulators against mouse TRPC4 | shares compounds with TRPC6 inh | hit rate 55% among 2,400 | HEK293 TRPC4/mu-opioid, membrane potential dye fluorescence; stimulated with maximal-effect DAMGO | inhibition, % at 10 µM | AID 488928;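 active means drop in membrane potential signal beyond 5 SD of the control wells in both duplicate plates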;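 further: TRPC4 counter screen for TRPC6 hits run under conditions tuned for TRPC6 not TRPC4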
# TRPC6 block conf: confirmation of mouse TRPC6 inhibitors; shares compounds with TRPC6 inh; HEK293-TRPC6, membrane potential dye, ACh-evoked depolarization; inhibition, % at 10 µM; hit rate 43% among 3,300;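 active means fluorescence ratio falls more than 5 SD below the full-stimulation control mean, in both duplicate runs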;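 further: integrated fluorescence ratio of peak minus minimum over baseline after agonist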
# TRPC6 act conf: mouse TRPC6 activator confirmation; shares compounds with TRPC6 inh; HEK293-TRPC6 membrane potential dye fluorescence, FDSS; activation, % at 10 µM; hit rate 11% among 2,800;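 active means ratio signal rise beyond 5 SD above unstimulated control wells' mean, seen in both duplicate runs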;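 further: plate controls were buffer EC0 wells for no effect and acetylcholine ECmax response for full effect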
# * hit, by the source's call; i = inactive; . = no result shown. A selection: hits, their analogues and other compounds. The true share with any hit is near 2.3%.
SMILES,TRPC4 agonist,TRPC4 PAM,TRPC6 inh,TRPC6 activator,TRPC4 block,TRPC4 spec 2,TRPC4 spec,HEK293 MPD ctr 2-1,HEK293 MPD ctr-1,HEK293 MPD ctr-2,HEK293 MPD ctr 2-2,TRPC4 ctr mod,TRPC4 ctr inh 2,TRPC6 block conf,TRPC6 act conf
CCCCCOC(=O)c1ccc(NC(=O)c2cccc(NC(=O)c3ccccc3C(=O)O)c2)cc1,i,i,i,14*,i,.,.,.,.,i,i,15.0%*,i,.,199.5%*
O=C(C[n+]1ccc(Cc2ccccc2)cc1)Nc1ccc([N+](=O)[O-])cc1Cl,i,i,-7.59*,i,i,i,-26.8%*,i,-333.5%*,.,.,.,.,i,i
O=C(NC(=S)Nc1ccc(Cl)cn1)c1cc([N+](=O)[O-])ccc1N1CCOCC1,i,i,i,i,i,.,.,.,.,.,.,.,.,.,.
Cc1cccc(-c2nc(NCCCN(C)C)c3ccccc3n2)c1,i,i,-7.86*,i,i,50.5%*,-20.1%*,i,-242.0%*,.,.,.,.,75.8%*,i
CCN(CC)CCNC(=O)c1ccc(NC(=O)C2CCN(S(=O)(=O)c3ccc4c(c3)OCCO4)CC2)cc1,i,i,i,i,i,.,.,.,.,.,.,.,.,.,.
CCCCC1CCC(C(=O)N(CCCC)c2c(N)n(CCCC)c(=O)[nH]c2=O)CC1 (stereo not given),i,i,i,i,i,.,.,.,.,.,.,.,.,.,.
CC(=O)n1cc(N(C(=O)CCl)c2ccc([N+](=O)[O-])cc2)c2ccccc21,i,i,i,i,i,.,.,.,.,.,.,.,.,.,.
Oc1c(C2=NCCNC(C(F)(F)F)=C2)ccc2ccccc12,i,i,-5.03*,i,i,.,.,.,.,-96.0%*,i,-21.5%*,47.0%*,i,i
CN(C(=O)c1nn(C)c2c1CS(=O)(=O)c1ccccc1-2)c1cccc(Cl)c1,i,i,-5.57*,i,i,.,.,.,.,98.5%*,i,21.0%*,i,50.5%*,.
O=C(COc1ccc(Cl)cc1Cl)N/N=C/c1ccc(OC2OC(CO)C(O)C(O)C2O)cc1 (stereo not given),i,i,i,i,i,.,.,.,.,.,.,.,.,.,.
CN1CCN(C(=O)c2cccc(COc3cc(Cl)ccc3Cl)c2)CC1,i,i,i,i,i,.,.,.,.,.,.,.,.,.,.
COc1cccc(C2=Nc3cccc4cccc(c34)N2)c1,i,i,-8.12*,i,i,.,.,.,.,-94.0%*,i,-26.0%*,74.5%*,52.5%*,i
CC[n+]1cccc(-c2nc3ccccc3s2)c1,i,i,-5.46*,i,i,.,.,.,.,-161.5%*,i,-26.0%*,i,i,i
COc1cc(OC)cc(C(=O)Nc2sc3c(c2C(N)=O)CCC3)c1,i,i,i,i,i,.,.,.,.,.,.,.,.,.,.
Cn1c(NCc2c[nH]c3ccccc23)nc2ccccc21,i,i,-6.72*,i,-5*,48.0%*,-12.0%*,i,-214.0%*,.,.,.,.,i,i
CCOC(=O)N1CCN(S(=O)(=O)c2ccc(OCC)cc2)CC1,i,i,-6.19*,i,i,.,.,.,.,i,i,31.0%*,i,i,.
CC(=O)Nc1sc2c(c1C(N)=O)CCCC2,i,i,i,i,i,.,.,.,.,.,.,.,.,.,.
COc1ccc(-c2nc(CS(=O)CC(=O)NC3CCC(C)CC3)c(C)o2)cc1OC (stereo not given),i,i,-6.21*,i,i,.,.,.,.,i,i,13.0%*,29.0%*,71.0%*,.
CCOC(=O)c1nc2cc3n(c(C)c-2c1C)C(C)C(C)=C3C (stereo not given),i,i,-8.05*,i,i,69.5%*,7.3%*,-192.0%*,i,.,.,.,.,i,i
Cc1cc(OCCN2CCOCC2)ccc1Cl,i,i,i,i,i,.,.,.,.,.,.,.,.,.,.
CCOc1cccc2sc(N(CCN(CC)CC)C(=O)c3cccc([N+](=O)[O-])c3)nc12,i,i,-5.02*,i,i,.,.,.,.,i,i,-10.5%*,62.5%*,i,.
Cc1ccccc1-n1nnnc1SCC(=O)Nc1ccc(N2CCN(C)CC2)cc1,i,i,i,i,i,.,.,.,.,.,.,.,.,.,.
CCN1C(=O)/C(=C/C=C2\C=CN(CC)c3ccccc32)SC1=S,i,i,-6.12*,i,i,.,.,.,.,i,i,-27.0%*,80.0%*,i,i
O=[N+]([O-])c1cccc2c(N3CCCC3)ccnc12,i,i,-8.93*,i,i,.,.,.,.,-360.0%*,95.0%*,-44.0%*,55.5%*,69.5%*,i
Cc1cc(=O)oc2c(C)c(OCC(=O)NCCCN3CCCC3=O)ccc12,i,i,-5.15*,i,i,.,.,.,.,-192.0%*,i,-27.5%*,i,i,i
Cc1csc2ncnc(N3CCN(C(=S)Nc4ccc(F)cc4F)CC3)c12,i,i,i,i,i,.,.,.,.,.,.,.,.,.,.
c1ccc2c(c1)CCN(c1ncnc3c1[nH]c1ccccc13)C2,86*,i,-5.72*,i,i,.,.,.,.,i,i,i,63.0%*,i,i
Cc1[nH]c2ccccc2c1C(c1ccncc1)N1CCN(c2ccccc2F)CC1 (stereo not given),i,i,i,i,i,.,.,.,.,.,.,.,.,.,.

# Bioassay records deposited in PubChem by Johns Hopkins Ion Channel Center.
